The source of these data is ChEMBL document CHEMBL4145511, “Synthesis and leishmanicidal activity of eugenol derivatives bearing 1,2,3-triazole functionalities” (Eur J Med Chem, 2018).

≈ marks a conversion by molar mass, not a printed value. Calls of active or inactive are those of the source. The rule behind the calls is not given here.

For data set [1], the system named is Leishmania amazonensis. Kind of data set: Antileishmanial activity against GFP expressing Leishmania amazonensis WHOM/BR/75/Josefa promastigote forms after 72 hrs by fluorescence assay. Format: functional, organism-based. In short, it runs like this: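 GFP-transfected L. amazonensis WHOM/BR/75/Josefa promastigotes grown at 26 °C in M199 with penicillin, streptomycin, 10% heat-inactivated fetal calf serum and 2% human urine, kept under geneticin selection. Compounds dissolved in DMSO (final ≤1%), medium with 5% HIFCS, 72 h at 27 °C. Fluorescence read at 435/538 nm; triplicates, percent inhibition versus medium-only control.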

Data set [2] has as its system Leishmania amazonensis. Kind of data set: Antileishmanial activity against Leishmania amazonensis WHOM/BR/75/Josefa amastigote forms infected in BALB/c mouse peritoneal macrophages after 72 hrs by hematological staining-based microscopic analysis. Format: functional, organism-based. In a few lines:
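Peritoneal macrophages from BALB/c mice collected in ice-cold DMEM, plated at 2 × 10⁶/mL in chamber slides, 1 h at 37 °C and 4% CO₂, non-adherent cells washed off. Infected with stationary-phase promastigotes at 5:1 parasite/macrophage, free parasites washed off after 4 h. Treated, then stained with a hematological dye and amastigotes counted by optical microscopy; triplicate means.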

Data set [3] can be described thus: (§1) Cytotoxicity against BALB/c mouse peritoneal macrophages assessed as increase in LDH release. Format: cell-based, Peritoneal macrophage. To be noted: BALB/c, peritoneal macrophages, read-out: LD50 (the source's name). In short, it runs like this:
(§2)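 LDH released into the medium from macrophages was read at 340 nm. Cells in 2% Triton X-100 gave maximum release and cells in medium gave minimum release. Release was expressed as percent of the positive control, and the 50% value was obtained by linear regression.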
On the technique in general: LDH in the medium is a marker of cell lysis.

Data set [4] is described as follows: Selectivity index, ratio of LD50 for BALB/c mouse peritoneal macrophages to IC50 for antileishmanial activity against Leishmania amazonensis WHOM/BR/75/Josefa amastigote forms. Format: toxicity. The following applies: for selectivity ratio: BALB/c, peritoneal macrophages, read-out: Selectivity Index.
In data set [5] the test system is Peritoneal macrophage. Description: Induction of nitric oxide production in BALB/c mouse peritoneal macrophages. Format: functional, cell-based.
The test system of data set [6] is Peritoneal macrophage. Description: Cytotoxicity against BALB/c mouse peritoneal macrophages at 1 to 100 umol/L after 48 hrs by optical microscopy. Format: cell-based.
Data set [7] has as its system Leishmania amazonensis. Kind of data set: Antileishmanial activity against Leishmania amazonensis WHOM/BR/75/Josefa amastigote forms infected in BALB/c mouse peritoneal macrophages after 48 hrs by optical microscopy. In kind it is functional, organism-based. In short, it runs like this:
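BALB/c mouse peritoneal macrophages collected in ice-cold DMEM, plated at 2 × 10⁶/mL, and held 1 h at 37 °C with 4% CO₂. Non-adherent cells were washed off with PBS. Stationary-phase promastigotes were added at a 5:1 parasite:macrophage ratio at 35 °C with 5% CO₂, and free parasites were washed off after 4 h. After 48 h of treatment, slides were stained with a hematological dye and parasites were counted by optical microscopy.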

Data set [8] relates to Peritoneal macrophage. Described as §1. In kind it is cell-based. The following applies: peritoneal macrophage. In a few lines: as §2
For data set [9], the system named is Leishmania amazonensis. Kind of data set: Antileishmanial activity against Leishmania amazonensis MHOM/BR/75/Josefa promastigote forms by trypan blue assay. In kind it is functional, organism-based.
Setting [10] is: Leishmania amazonensis, WHOM/BR/75/Josefa, 72 h, read-out: IC50.

As to `C=CCc1ccc(OCCCc2cn(Cc3ccc(OC(F)(F)F)cc3)nn2)c(OC)c1`, inhibition in the data set on Leishmania amazonensis [1] was half-maximal at 146 µM (IC50).
Regarding `C=CCc1ccc(OCCCc2cn(Cc3ccc(C)cc3)nn2)c(OC)c1`, the figures for the IC50 in the data set with Leishmania amazonensis [1] and in the data set with Leishmania amazonensis [2] (setting [10]) were 7.4 µM and 1.6 µM, respectively. In data set [3], the CC50 amounted to 212 µM. The selectivity ratio in data set [4] was 132. Also, in the data set with Peritoneal macrophage [5], the outcome was inactive. Moreover, the Activity entry in the data set with Peritoneal macrophage [6] is on record as “Non-Toxic”. Besides, in the data set on Leishmania amazonensis [7], the outcome was Active.
As to `C=CCc1ccc(OCCCc2cn(Cc3ccc(Br)cc3)nn2)c(OC)c1`, in the data set with Leishmania amazonensis [1], inhibition was half-maximal at 287 µM (IC50).
Take `C=CCc1ccc(OCCCc2cn(Cc3ccc(C(F)(F)F)cc3)nn2)c(OC)c1`: in the data set with Leishmania amazonensis [1], it took 295 µM to reach half-maximal inhibition (IC50).
Still for that read-out and setting: for `C=CCc1ccc(OCCCc2cn(Cc3ccc(Cl)cc3)nn2)c(OC)c1` the value was 817 µM; for `C=CCc1ccc(OCc2cn(Cc3ccc(F)cc3)nn2)c(OC)c1`, 59.4 µM.
Same read-out and setting: the result for `C=CCc1ccc(OCc2cn(Cc3ccccc3Br)nn2)c(OC)c1` reads 160 µM; that for `C=CCc1ccc(OCCCc2cn(Cc3ccc(F)cc3)nn2)c(OC)c1`, 32.2 µM; that for `C=CCc1ccc(OCCCc2cn(Cc3ccc(F)c(F)c3)nn2)c(OC)c1`, 178 µM.
On to `C=CCc1ccc(OCc2cn(Cc3ccc(C)cc3)nn2)c(OC)c1`, for which the midpoint of inhibition in the data set on Leishmania amazonensis [1], the IC50, lay at 106 µM.
Take `C=CCc1ccc(OCCCc2cn(Cc3ccc(I)cc3)nn2)c(OC)c1`: in the data set with Leishmania amazonensis [1], half-maximal inhibition (IC50) required 279 µM.
On to `N=C(N)c1ccc(OCCCCCOc2ccc(C(=N)N)cc2)cc1` [PENTAMIDINE], for which the IC50 (commonly the concentration at which inhibition is half-maximal) is 4.2 µM with Leishmania amazonensis [1] and 1.8 µM with Leishmania amazonensis [2] (setting [10]). In addition, in data set [3], the CC50 came out at 8.5 µM. For the same compound, in data set [4], the selectivity ratio was 4.7.
On to `C=CCc1ccc(OCc2cn(Cc3ccc([N+](=O)[O-])cc3)nn2)c(OC)c1`, for which the IC50 in the data set with Leishmania amazonensis [1] was determined as 130 µM.
`C=CCc1ccc(OCc2cn(Cc3ccc(C(F)(F)F)cc3)nn2)c(OC)c1` gave an IC50 in the data set with Leishmania amazonensis [1] of 2010 µM.
On to “MEGLUMINE ANTIMONATE [listing 1 of 2 here]”, for which, in the data set on Leishmania amazonensis [7], the outcome was Active.
On to `C=CCc1ccc(OCCCc2cn(Cc3ccc([N+](=O)[O-])cc3)nn2)c(OC)c1`, for which the IC50 in the data set on Leishmania amazonensis [1] came out at 173 µM.
As to `C=CCc1ccc(OCc2cn(Cc3ccc(Cl)cc3)nn2)c(OC)c1`, in the data set with Leishmania amazonensis [1], the IC50 was found to be 1780 µM.
Turning to “MEGLUMINE ANTIMONATE [listing 2 of 2 here]”, the IC50 in the data set with Leishmania amazonensis [2] is 45.5 µg/mL. Moreover, the LD50 in the data set with Peritoneal macrophage [8] was 75.5 µg/mL. Further, the “Selectivity Index” value in data set [4] worked out at 1.6. Besides, the Activity entry in the data set on Peritoneal macrophage [6] is reported as “Non-Toxic”.
As to `C=CCc1ccc(OCc2cn(Cc3ccc(F)c(F)c3)nn2)c(OC)c1`, half-maximal inhibition in the data set on Leishmania amazonensis [1] (IC50) required 969 µM.
Take `C=CCc1ccc(OCc2cn(Cc3ccc(Br)cc3)nn2)c(OC)c1`: the half-inhibitory concentration (IC50) in the data set with Leishmania amazonensis [1] was determined as 993 µM.
Still for that read-out and setting: the result for `C=CCc1ccc(OCc2cn(Cc3ccc(I)cc3)nn2)c(OC)c1` reads 2010 µM; that for `C=CCc1ccc(OCc2cn(Cc3ccc(OC(F)(F)F)cc3)nn2)c(OC)c1`, 322 µM; that for `C=CCc1ccc(OCc2cn(Cc3ccc(OC)cc3)nn2)c(OC)c1`, 425 µM.
Turning to `C=CCc1ccc(OCCCc2cn(Cc3cccc(Br)c3)nn2)c(OC)c1`, the IC50 with Leishmania amazonensis [1] stood at 980 µM.
As to `C=CCc1ccc(OCc2cn(Cc3ccccc3)nn2)c(OC)c1`, in the data set on Leishmania amazonensis [1], it took 30.2 µM to reach half-maximal inhibition (IC50).
`C=CCc1ccc(OCCCc2cn(Cc3ccccc3Br)nn2)c(OC)c1` showed an IC50 in the data set on Leishmania amazonensis [1] of 913 µM.
Regarding `C[C@@H]1[C@H](O)[C@@H](C)/C=C/C=C/C=C/C=C/C=C/C=C/C=C/[C@H](O[C@@H]2O[C@H](C)[C@@H](O)[C@H](N)[C@@H]2O)C[C@@H]2O[C@](O)(C[C@@H](O)C[C@@H](O)[C@H](O)CC[C@@H](O)C[C@@H](O)CC(=O)O[C@H]1C)C[C@H](O)[C@H]2C(=O)O` [AMPHOTERICIN B], the IC50 in the data set on Leishmania amazonensis [1] is 0.4 µM.
`C=CCc1ccc(OCCCc2cn(Cc3ccccc3)nn2)c(OC)c1` yielded an IC50 with Leishmania amazonensis [1] of 37.9 µM.
Turning to `C=CCc1ccc(OCCCc2cn(Cc3ccc(OC)cc3)nn2)c(OC)c1`, it took 120 µM to reach half-maximal inhibition in the data set with Leishmania amazonensis [1] (IC50).
In turn, `C=CCc1ccc(O)c(OC)c1` [EUGENOL] came in with an IC50 in the data set on Leishmania amazonensis [9] of 80 µg/mL (≈ 487 µM).
With `C=CCc1ccc(OCc2cn(Cc3cc(Cl)ccc3Cl)nn2)c(OC)c1`, inhibition in the data set with Leishmania amazonensis [1] was half-maximal at 49.2 µM (IC50).
The same measure, in the same setting: for `C=CCc1ccc(OCc2cn(Cc3cccc(Br)c3)nn2)c(OC)c1` the value was 156 µM.
